Data on four compounds can be found in ChEMBL document CHEMBL2424622, “Development of amino-pyrimidine inhibitors of c-Jun N-terminal kinase (JNK): kinase profiling guided optimization of a 1,2,3-benzotriazole lead” (Bioorg Med Chem Lett, 2013).

As usually defined, the inhibition is the drop in the measured response relative to a control, in per cent.

Experiment [1] has as its target T1, Tyrosine-protein kinase receptor TYRO3 (Homo sapiens) (UniProt Q06418).
T1 sequence (whole entry): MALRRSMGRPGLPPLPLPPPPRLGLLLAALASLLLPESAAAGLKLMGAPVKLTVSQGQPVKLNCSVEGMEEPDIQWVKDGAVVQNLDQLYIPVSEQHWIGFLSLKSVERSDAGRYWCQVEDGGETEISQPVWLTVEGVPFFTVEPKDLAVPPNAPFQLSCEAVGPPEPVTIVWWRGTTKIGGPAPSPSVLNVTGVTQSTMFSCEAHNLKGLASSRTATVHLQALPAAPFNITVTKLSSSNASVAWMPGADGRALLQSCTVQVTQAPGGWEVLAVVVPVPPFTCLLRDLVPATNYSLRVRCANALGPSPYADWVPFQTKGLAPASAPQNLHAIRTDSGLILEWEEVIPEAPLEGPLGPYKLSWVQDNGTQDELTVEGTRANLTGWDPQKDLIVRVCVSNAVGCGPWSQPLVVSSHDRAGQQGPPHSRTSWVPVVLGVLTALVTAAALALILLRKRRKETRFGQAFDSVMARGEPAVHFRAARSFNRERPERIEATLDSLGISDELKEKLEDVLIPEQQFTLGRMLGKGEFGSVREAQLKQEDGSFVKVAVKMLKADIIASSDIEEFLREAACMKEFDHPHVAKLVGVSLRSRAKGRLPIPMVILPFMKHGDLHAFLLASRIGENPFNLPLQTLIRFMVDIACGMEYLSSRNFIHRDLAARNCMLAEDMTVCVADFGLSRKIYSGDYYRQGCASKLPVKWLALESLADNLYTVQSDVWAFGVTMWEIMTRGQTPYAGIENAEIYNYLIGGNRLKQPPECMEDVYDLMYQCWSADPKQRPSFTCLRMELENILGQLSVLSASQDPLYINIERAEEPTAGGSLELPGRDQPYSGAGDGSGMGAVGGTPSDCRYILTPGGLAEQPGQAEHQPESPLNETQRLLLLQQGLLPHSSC
The experiment in a line: Competitive binding affinity to TYRO3 (unknown origin) at 10 uM in presence of ATP relative to control.

In experiment [2] the target is T2, Ephrin type-B receptor 2 (Homo sapiens) (UniProt P29323).
T2 sequence (whole entry): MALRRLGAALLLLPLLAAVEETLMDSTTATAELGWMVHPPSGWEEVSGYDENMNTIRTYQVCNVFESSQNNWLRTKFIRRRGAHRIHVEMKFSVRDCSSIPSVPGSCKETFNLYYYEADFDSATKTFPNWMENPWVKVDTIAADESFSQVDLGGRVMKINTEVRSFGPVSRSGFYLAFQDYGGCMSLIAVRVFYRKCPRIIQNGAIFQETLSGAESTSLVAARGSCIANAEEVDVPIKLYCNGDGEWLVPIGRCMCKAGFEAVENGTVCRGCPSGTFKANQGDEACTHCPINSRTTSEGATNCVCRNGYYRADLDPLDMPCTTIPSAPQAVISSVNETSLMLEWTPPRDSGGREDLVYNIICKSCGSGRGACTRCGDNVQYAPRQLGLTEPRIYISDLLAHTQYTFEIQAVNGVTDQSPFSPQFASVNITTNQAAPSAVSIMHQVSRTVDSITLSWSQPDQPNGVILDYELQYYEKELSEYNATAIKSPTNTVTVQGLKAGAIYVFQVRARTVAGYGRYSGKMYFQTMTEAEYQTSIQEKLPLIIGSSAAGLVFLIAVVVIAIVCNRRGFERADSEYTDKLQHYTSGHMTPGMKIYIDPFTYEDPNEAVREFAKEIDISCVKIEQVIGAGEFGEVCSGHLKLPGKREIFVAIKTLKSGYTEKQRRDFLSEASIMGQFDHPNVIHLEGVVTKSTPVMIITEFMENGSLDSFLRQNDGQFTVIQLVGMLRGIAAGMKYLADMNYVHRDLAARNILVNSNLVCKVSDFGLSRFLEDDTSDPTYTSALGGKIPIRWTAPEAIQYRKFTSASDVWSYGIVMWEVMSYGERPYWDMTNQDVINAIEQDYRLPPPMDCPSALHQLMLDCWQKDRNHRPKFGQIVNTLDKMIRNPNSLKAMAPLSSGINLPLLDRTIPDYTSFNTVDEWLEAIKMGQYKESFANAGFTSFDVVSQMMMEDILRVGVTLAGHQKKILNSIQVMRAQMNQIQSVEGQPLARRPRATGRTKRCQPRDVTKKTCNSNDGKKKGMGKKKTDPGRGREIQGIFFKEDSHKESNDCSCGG
The experiment can be described thus: Competitive binding affinity to EPHB2 (unknown origin) at 10 uM in presence of ATP relative to control. A digest of the protocol:
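In vitro ATP-site competition binding assay, part of profiling against a diverse panel of 128 kinases. Each compound was tested at a single concentration of 10 µM. Kinome selectivity was summarized as S15 selectivity scores.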

The target of experiment [3] is T3, cGMP-dependent protein kinase 2 (Homo sapiens) (UniProt Q13237).
T3 sequence (whole entry): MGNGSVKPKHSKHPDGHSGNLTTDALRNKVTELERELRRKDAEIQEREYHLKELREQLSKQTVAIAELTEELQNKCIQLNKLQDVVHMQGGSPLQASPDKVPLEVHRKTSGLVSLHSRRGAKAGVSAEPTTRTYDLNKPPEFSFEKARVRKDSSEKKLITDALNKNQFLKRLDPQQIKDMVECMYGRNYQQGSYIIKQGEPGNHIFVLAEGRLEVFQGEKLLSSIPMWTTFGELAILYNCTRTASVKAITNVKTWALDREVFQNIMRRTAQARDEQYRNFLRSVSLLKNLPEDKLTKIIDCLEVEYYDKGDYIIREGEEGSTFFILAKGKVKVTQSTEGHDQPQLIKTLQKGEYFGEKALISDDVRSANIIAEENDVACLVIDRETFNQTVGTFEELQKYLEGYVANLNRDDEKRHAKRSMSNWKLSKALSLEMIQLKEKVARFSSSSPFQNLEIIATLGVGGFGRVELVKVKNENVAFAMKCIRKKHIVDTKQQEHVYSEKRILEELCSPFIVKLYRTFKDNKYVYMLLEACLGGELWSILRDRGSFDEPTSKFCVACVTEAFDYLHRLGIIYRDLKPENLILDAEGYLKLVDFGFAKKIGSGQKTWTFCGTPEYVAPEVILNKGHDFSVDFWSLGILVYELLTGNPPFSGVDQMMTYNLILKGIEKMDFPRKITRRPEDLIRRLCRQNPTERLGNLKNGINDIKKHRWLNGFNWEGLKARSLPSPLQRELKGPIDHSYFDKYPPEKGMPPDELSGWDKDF
The experiment in a line: Competitive binding affinity to PRKG2 (unknown origin) at 10 uM in presence of ATP relative to control.

For experiment [4], the target named is TGF-beta receptor type-2 (Homo sapiens) (UniProt P37173). The experiment can be described thus: Competitive binding affinity to TGFBR2 (unknown origin) at 10 uM in presence of ATP relative to control.
Experiment [5] addresses Ribosomal protein S6 kinase alpha-4 (Homo sapiens) (UniProt O75676). The experiment can be described thus: Competitive binding affinity to RPS6KA4 kinase domain 2 (unknown origin) at 10 uM in presence of ATP relative to control.

Each structure is given as a SMILES string.

TGF-beta receptor type-2 (Homo sapiens), sequence (P37173 whole entry, the tested form may be a part): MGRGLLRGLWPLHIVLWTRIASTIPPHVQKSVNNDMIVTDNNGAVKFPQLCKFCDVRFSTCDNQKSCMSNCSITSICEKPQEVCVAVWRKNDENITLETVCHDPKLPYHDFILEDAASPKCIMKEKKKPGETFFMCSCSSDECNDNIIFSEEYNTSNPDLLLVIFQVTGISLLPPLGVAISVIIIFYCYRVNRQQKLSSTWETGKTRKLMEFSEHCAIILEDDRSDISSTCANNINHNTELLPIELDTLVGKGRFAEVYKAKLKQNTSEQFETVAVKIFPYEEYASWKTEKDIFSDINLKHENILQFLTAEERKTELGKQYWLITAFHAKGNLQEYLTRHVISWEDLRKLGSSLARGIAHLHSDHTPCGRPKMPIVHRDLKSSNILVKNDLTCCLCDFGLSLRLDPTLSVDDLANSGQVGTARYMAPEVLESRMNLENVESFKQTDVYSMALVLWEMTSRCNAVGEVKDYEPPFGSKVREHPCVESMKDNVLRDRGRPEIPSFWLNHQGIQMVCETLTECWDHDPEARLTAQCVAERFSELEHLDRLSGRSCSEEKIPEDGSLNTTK
Ribosomal protein S6 kinase alpha-4 (Homo sapiens), sequence (O75676 whole entry, looked up, the tested form may be a part): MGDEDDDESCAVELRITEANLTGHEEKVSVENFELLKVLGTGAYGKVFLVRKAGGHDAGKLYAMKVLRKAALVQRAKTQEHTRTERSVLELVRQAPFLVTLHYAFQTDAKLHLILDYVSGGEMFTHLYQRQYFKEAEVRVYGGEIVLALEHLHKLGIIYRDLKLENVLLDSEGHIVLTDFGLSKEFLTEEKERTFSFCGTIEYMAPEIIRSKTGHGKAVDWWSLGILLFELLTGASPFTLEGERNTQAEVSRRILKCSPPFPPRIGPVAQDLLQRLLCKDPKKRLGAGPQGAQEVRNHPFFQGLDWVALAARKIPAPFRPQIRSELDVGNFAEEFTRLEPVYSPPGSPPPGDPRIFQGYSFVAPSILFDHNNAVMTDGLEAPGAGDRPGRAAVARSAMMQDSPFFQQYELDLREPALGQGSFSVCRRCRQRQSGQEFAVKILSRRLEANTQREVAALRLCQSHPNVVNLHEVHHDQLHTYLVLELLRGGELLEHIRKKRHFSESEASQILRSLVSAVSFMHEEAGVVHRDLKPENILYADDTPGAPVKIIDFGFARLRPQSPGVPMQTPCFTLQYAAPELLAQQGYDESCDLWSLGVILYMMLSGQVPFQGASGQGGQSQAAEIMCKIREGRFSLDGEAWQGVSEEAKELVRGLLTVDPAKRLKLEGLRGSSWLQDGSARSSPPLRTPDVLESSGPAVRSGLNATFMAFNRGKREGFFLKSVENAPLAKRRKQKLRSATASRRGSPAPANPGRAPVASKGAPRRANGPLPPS

Consider `O[C@H]1CC[C@H](Nc2nccc(-c3n[nH]c4ccccc34)n2)CC1`, for which the inhibition in experiment [1], in experiment [2] and in experiment [3] was < 50% in each case.
For the compound `O[C@H]1CC[C@H](Nc2nccc(-n3ccc4ccccc43)n2)CC1`, the inhibition in experiment [4], in experiment [5], in experiment [1], in experiment [2] and in experiment [3] was < 50% in each case.
As to `O[C@H]1CC[C@H](Nc2nccc(-n3ncc4ccccc43)n2)CC1`, the inhibition in experiment [4], in experiment [5], in experiment [1], in experiment [2] and in experiment [3] was < 50% in each case.
With `O[C@H]1CC[C@H](Nc2nccc(-n3nnc4ccccc43)n2)CC1`, the inhibition in experiment [4] is 96%; in experiment [5], 94%; in experiment [1] it was < 50%; in experiment [2], < 50%; in experiment [3], < 50%.
